The test system of assay [1] is FRα. The settings on record: O4 replaced by an amino group; cited from earlier work.
In assay [2] the test system is reduced folate carrier. The settings on record: folate-binding affinity of reduced folate carrier; cited from earlier work.
Assay [3] concerns the target human FRα (Homo sapiens, UniProt P15328). Kind of assay: saturation radioligand-binding assay with [^3H]-folic acid, wild-type FRα–Fc. As to conditions: fully glycosylated FRα–Fc.
For assay [4], the system named is FRα Y175, K136 and R106 alanine mutants. Kind of assay: saturation radioligand-binding assay, FRα Y175, K136 and R106 mutants. Also on record: species or system human. As to conditions: mutations of Y175, K136 and R106 (bond lengths ≥3.1 Å). The method in brief: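 Human FRα alanine mutants made by site-directed mutagenesis, expressed as Fc fusions in transiently transfected HEK293 cells and Ni-NTA purified. 40 nM protein captured on protein G wells (25 mM Tris pH 8.0, 150 mM NaCl, 0.1% Triton X-100) for 40 min. Ligand stripped at pH 3.5 for 1 min. Then 40 min with varied [³H]-folic acid, two washes, scintillation counting. Kd by nonlinear regression, as fold versus wild type.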

We go through four molecules from PMC5797940 (Nature, 2013).

The term Km denotes the substrate concentration at which the rate is half of its maximum.

SMILES strings stand for the structures.

human FRα, sequence (P15328 23-234): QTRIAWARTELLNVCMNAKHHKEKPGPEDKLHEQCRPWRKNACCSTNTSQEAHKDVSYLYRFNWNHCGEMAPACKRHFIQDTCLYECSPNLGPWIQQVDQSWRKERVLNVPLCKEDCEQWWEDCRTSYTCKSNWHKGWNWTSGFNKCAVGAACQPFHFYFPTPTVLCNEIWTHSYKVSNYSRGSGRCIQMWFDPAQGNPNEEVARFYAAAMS

As to `Nc1nc(N)c2nc(CNc3ccc(C(=O)N[C@@H](CCC(=O)O)C(=O)O)cc3)cnc2n1` [aminopterin], the “affinity for FRα compared with folic acid” value in assay [1] is “reduced affinity”.

As for `Nc1nc(=O)c2nc(CNc3ccc(C(=O)N[C@@H](CCC(=O)O)C(=O)O)cc3)cnc2[nH]1` [folate], the Michaelis constant (Km) in assay [2] is 1 to 10 µM.

Turning to `Nc1nc(=O)c2nc(CNc3ccc(C(=O)N[C@@H](CCC(=O)O)C(=O)O)cc3)cnc2[nH]1` [folic acid], the “folic acid-binding affinity compared with the deglycosylated protein” value in assay [3] is recorded as “similar”. Also, the “effect of the mutation on folic acid binding” value in assay [4] was “little effect”.

Turning to `CN(Cc1cnc2nc(N)nc(N)c2n1)c1ccc(C(=O)N[C@@H](CCC(=O)O)C(=O)O)cc1` [methotrexate], in assay [1], the “affinity for FRα compared with folic acid” value was “reduced affinity”.
